Assay results from different studies.
Target: SRSF protein kinase 1 (SRPK1, Homo sapiens, UniProt Q96SB4)

| Compound | assay | conditions | endpoint | result |
| --- | --- | --- | --- | --- |
| N#CC1(c2ccccn2)CCN(Cc2cc(C(=O)N3CCCC3)c(=O)n3ccccc23)CC1 | cell-free assay, competition with immobilised ligand | 1 µM | remaining binding | 85% |
| Oc1cccc(-c2nc(N3CCOCC3)c3oc4ncccc4c3n2)c1 | enzyme activity, inhibitor | 10 µM | remaining activity | 116% |
| FC(F)(F)Oc1cccc(-c2cnc3ccc(-c4ccncc4)nn23)c1 | enzyme activity, inhibitor, radiometric | 5 µM | activity vs control | 96% |
| CCN(CC)CCNC(=O)c1c(C)[nH]c(/C=C2\C(=O)Nc3ccc(F)cc32)c1C | enzyme activity, inhibitor | 0.3 µM | inhibition | -17% |
| O=C1Nc2ccc(Cl)cc2C1=Cc1cc(Cl)c(O)c(Cl)c1 | cell-free assay | 0.5 µM | remaining signal | 106% |
| Cc1ccc(NC(=O)c2ccc(C)c(C(F)(F)F)c2)cc1C#Cc1nn(C2CCC(O)CC2)c2ncnc(N)c12 (stereo not shown) | cell-free assay | 10 µM | remaining signal | 106% |
| Nc1ncnc2occ(-c3ccc(NC(=O)Nc4cc(C(F)(F)F)ccc4F)cc3)c12 | cell-free assay, inhibitor | 20 µM | remaining signal | 59% |
| CO[C@H]1CC[C@H](CNc2ccc(S(=O)(=O)NC(=O)c3ccc(N4CCN(CC5=C(c6ccc(Cl)cc6)CC(C)(C)CC5)CC4)cc3Oc3cnc4[nH]ccc4c3)cc2[N+](=O)[O-])CC1 | cell-free assay, competition with immobilised ligand | 1 µM | remaining binding | 96% |
| Nc1nc(Nc2ccc(S(N)(=O)=O)cc2)nn1C(=O)c1c(F)cccc1F | cell-free assay | 0.5 µM | remaining signal | 86.4% |
| CNC(=O)c1cc(Oc2ccc(NC(=O)Nc3ccc(Cl)c(C(F)(F)F)c3)cc2)ccn1 | enzyme activity, inhibitor | 10 µM | inhibition | 6% |
| CNC(=O)c1ccc(Nc2ncc(C(F)(F)F)c(NCc3nccnc3N(C)S(C)(=O)=O)n2)cc1 | cell-free assay, competition with immobilised ligand | 0.1 µM | remaining binding | 51% |
| Cc1ccc(NC(=O)c2ccc(CN3CCN(C)CC3)cc2)cc1Nc1nc(-c2cccnc2)cs1 | cell-free assay | 0.5 µM | remaining signal | 98.9% |
| Cc1ccc(Nc2nccc(N(C)c3ccc4c(C)n(C)nc4c3)n2)cc1S(N)(=O)=O | enzyme activity, inhibitor | 10 µM | inhibition | -3% |
| COc1cc(Cl)c(C(=O)N[C@@H](CN[C@H]2CC[C@@H](N)CC2)Cc2ccc(C#N)cc2)cc1-c1ccc(CN[C@H](C)c2ccc(C)cc2)o1 | enzyme activity, inhibitor | 1 µM | remaining activity | 99% |
| CC(=O)N1CCC(c2ccc(C(=O)NC(=N)N)cc2C(F)(F)F)CC1 | cell-free assay, competition with immobilised ligand | 1 µM | remaining binding | 86% |
| COc1cc2ncnc(Nc3ccc(Oc4ccccc4)c(C)c3C)c2cc1OC | enzyme activity, inhibitor | 1 µM | inhibition | 1% |
| CCCCN(CCCC)C(=O)CN1C[C@H](c2cc(OC)c3c(c2)OCO3)[C@@H](C(=O)O)[C@@H]1CC(C)(C)CCC | cell-free assay, competition with immobilised ligand | 1 µM | remaining binding | 100% |

| Compound | assay | conditions | endpoint | result |
| --- | --- | --- | --- | --- |
| CC(C)(C)c1nc2c(s1)c1nc(N)ncc1c1ccc(NS(=O)(=O)c3c(F)cccc3F)c(F)c12 | enzyme activity, inhibitor, radiometric | 1 µM | remaining activity | 99% |
| CC/C(=N\NC(=O)NCc1cccc(O)c1)c1ccc(O)c(C)c1O | enzyme activity, inhibitor | 0.1 µM | inhibition | -11.7% |
| CC(C)(O)[C@H]1CC[C@H](Nc2ccc3ncc(-c4cccc(C(F)(F)F)c4)n3n2)CC1 | enzyme activity, inhibitor | 1 µM | remaining activity | 100% |
| Cc1sc(C(=O)NC2COC2)cc1-n1cc(NC(=O)Nc2c(F)cccc2Cl)cn1 | enzyme activity, inhibitor | 10 µM | remaining activity | 96.9% |
| CC(C)c1ccc(NC(=O)c2cccs2)c(-c2nc3ccccc3[nH]c2=O)c1 | enzyme activity, inhibitor | 1 µM | activity vs control | 100% |
| O=S(=O)(NC1CCC(c2cc(F)ccc2F)(S(=O)(=O)c2ccc(Cl)cc2)CC1)C(F)(F)F (stereo not shown) | cell-free assay, competition with immobilised ligand | 1 µM | remaining binding | 100% |
| O=C1NC(=O)c2cc(Nc3ccc(F)cc3)c(Nc3ccc(F)cc3)cc21 | cell-free assay | 0.5 µM | remaining signal | 102% |
| CCOc1cc(-c2nncn2C)ccc1Nc1ncc2cc(C)nc(NCC(C)(C)C)c2n1 | enzyme activity, inhibitor, FRET | 1 µM | inhibition | < 15% |
| O=C(Nc1cnn(-c2csc(C(=O)NC3COC3)c2)c1)Nc1c(F)cccc1Cl | enzyme activity, inhibitor | 5 µM | remaining activity | 104% |
| CN1CC(Oc2cnc(C#N)cc2-c2ccn3nc(NC(=O)C4CC4)cc3c2)C1 | enzyme activity, inhibitor | 1 µM | inhibition | -2% |
| C=CC(=O)Nc1cc(Nc2nccc(Nc3cc(Cl)c(F)cc3C(C)(C)O)n2)c(OC)cc1N1CC[C@@H](N(C)C)C1 | enzyme activity, inhibitor | 1 µM | inhibition | 2% |
| CC(C)(C)C(=O)c1sc(NC2CCCCC2)nc1N | enzyme activity, inhibitor | 10 µM | remaining activity | 92% |
| COc1cc(Nc2cnc(C#N)c(O[C@H](C)CN(C)C)n2)ncc1-c1cnn(C)c1 | enzyme activity, inhibitor, radiometric | 1 µM | remaining activity | 89% |
| O=C(Nc1ccc(Oc2ccc(F)cc2)cc1)N1CCc2ncccc2[C@H]1c1ccc(F)cc1 | cell-free assay, competition with immobilised ligand | 1 µM | remaining binding | 94% |
| CCCCNc1ncc2c(-c3ccc(F)cc3)nn(C[C@H]3CC[C@H](N)CC3)c2n1 | target engagement in cells, inhibitor, chemoproteomics | 20 mM | inhibition | -21.7% |
| C[C@@H]1CN(c2cc(-c3nn(C)c4ccc(OC5(C)CC5)cc34)ncn2)C[C@H](C)O1 | cell-free assay, competition with immobilised ligand | 1 µM | remaining binding | 88% |
| Nc1nc(NC2CCCCC2)sc1C(=O)c1ccccc1 | enzyme activity, inhibitor | 10 µM | remaining activity | 93% |
